Measured values: ChEMBL document CHEMBL1125736, “N-[(omega-amino-1-hydroxyalkyl)phenyl]methanesulfonamide derivatives with class III antiarrhythmic activity” (1991)

Experiments:
[1] = tested on: Canis familiaris; assay: Conduction time from Q wave to T wave of lead II electrocardiogram corrected for heart rate was tested in dogs at a dose of 0.3 mg/kg through intravenous administration. (baseline value- 352+/-7); format: functional, Canis lupus familiaris
[2] = tested on: Canis familiaris; assay: Conduction time from Q wave to T wave of lead II electrocardiogram corrected for heart rate was tested in dogs at a dose of 1.0 mg/kg through intravenous administration. (baseline value- 352+/-7); format: functional, Canis lupus familiaris
[3] = tested on: Canis familiaris; assay: Conduction time from the His bundle to the onset of ventricular depolarizations was tested in dogs at a dose of 0.1 mg/kg through intravenous administration. (baseline value- 17+/-1 ); format: functional, Canis lupus familiaris, Cardiac ventricle
[4] = tested on: Canis familiaris; assay: Conduction time from the His bundle to the onset of ventricular depolarizations was tested in dogs at a dose of 0.3 mg/kg through intravenous administration. (baseline value- 17+/-1 ); format: functional, Canis lupus familiaris, Cardiac ventricle
[5] = tested on: Canis familiaris; assay: Conduction time from the His bundle to the onset of ventricular depolarizations was tested in dogs at a dose of 1.0 mg/kg through intravenous administration. (baseline value- 17+/-1 ); format: functional, Canis lupus familiaris, Cardiac ventricle
[6] = tested on: Canis familiaris; assay: Conduction time from the atrium to His bundle was tested in dogs at a dose of 0.1 mg/kg through intravenous administration. (baseline value- 73+/-3 ); format: functional, Canis lupus familiaris
[7] = tested on: Canis familiaris; assay: Compound was tested in vivo in dogs at a dose of 0.1 mg/kg through intravenous route and time at which ventricular arrhythmias were not indicible was recorded.(Base line value-1); format: functional, Canis lupus familiaris, Cardiac ventricle
How it was run: (§1)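 Dogs with myocardial infarction were studied 3-9 days after infarction. They were reanesthetized with pentobarbital, ventilated, and electrodes were placed via thoracotomy; blood gases were monitored. Control ERPs and reproducible inducibility were set by programmed electrical stimulation, then cumulative iv doses were given. Agents were in glass-distilled water or NaOH-neutralized saline (pH 6.7-7.0). Animals were counted per category: NI, nonsustained, sustained, VF, or AV block preventing atrial pacing.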

[8] = tested on: Canis familiaris; assay: Compound was tested in vivo in dogs at a dose of 1.0 mg/kg through intravenous route and time at which sustained ventricular arrhythmias were induced was recorded.(Base line value-3); format: functional, Canis lupus familiaris, Cardiac ventricle; how it was run: as §1
[9] = tested on: Canis familiaris; assay: Compound was tested in vivo in dogs at a dose of 1.0 mg/kg through intravenous route and time at which ventricular arrhythmias were not indicible was recorded.(Base line value-1); format: functional, Canis lupus familiaris, Cardiac ventricle; how it was run: as §1
[10] = tested on: Canis familiaris; assay: Compound was tested in vivo in dogs at a dose of 1.0 mg/kg through intravenous route and time at which ventricular fibrillation was induced was recorded.(Base line value-6); format: functional, Canis lupus familiaris, Cardiac ventricle; how it was run: as §1
[11] = tested on: Canis familiaris; assay: Conduction time from the atrium to His bundle was tested in dogs at a dose of 0.3 mg/kg through intravenous administration. (baseline value- 73+/-3 ); format: functional, Canis lupus familiaris
[12] = tested on: Canis familiaris; assay: Conduction time from the atrium to His bundle was tested in dogs at a dose of 1.0 mg/kg through intravenous administration. (baseline value- 73+/-3 ); format: functional, Canis lupus familiaris
[13] = tested on: Canis familiaris; assay: Compound was tested in vivo in dogs at a dose of 0.1 mg/kg through intravenous route and time at which sustained ventricular arrhythmias were induced was recorded.(Base line value-3); format: functional, Canis lupus familiaris, Cardiac ventricle; how it was run: as §1
[14] = tested on: Canis familiaris; assay: Conduction time for ventricular refractory period of the first premature stimulus was tested in dogs at a dose of 0.1 mg/kg through intravenous administration. (baseline value- 137+/-4); format: functional, Canis lupus familiaris, Cardiac ventricle
[15] = tested on: Canis familiaris; assay: Conduction time for ventricular refractory period of the first premature stimulus was tested in dogs at a dose of 0.3 mg/kg through intravenous administration. (baseline value- 137+/-4); format: functional, Canis lupus familiaris, Cardiac ventricle
[16] = tested on: Canis familiaris; assay: Conduction time for ventricular refractory period of the first premature stimulus was tested in dogs at a dose of 1.0 mg/kg through intravenous administration. (baseline value- 137+/-4); format: functional, Canis lupus familiaris, Cardiac ventricle
[17] = tested on: Canis familiaris; assay: Compound was tested in vivo in dogs at a dose of 0.1 mg/kg through intravenous route and time at which nonsustained ventricular arrhythmias were induced was recorded.(Base line value-1); format: functional, Canis lupus familiaris, Cardiac ventricle; how it was run: as §1
[18] = tested on: Canis familiaris; assay: Compound was tested in vivo in dogs at a dose of 0.3 mg/kg through intravenous route and time at which nonsustained ventricular arrhythmias were induced was recorded.(Base line value-1); format: functional, Canis lupus familiaris, Cardiac ventricle; how it was run: as §1
[19] = tested on: Canis familiaris; assay: Compound was tested in vivo in dogs at a dose of 0.3 mg/kg through intravenous route and time at which sustained ventricular arrhythmias were induced was recorded.(Base line value-3); format: functional, Canis lupus familiaris, Cardiac ventricle; how it was run: as §1
[20] = tested on: Canis familiaris; assay: Compound was tested in vivo in dogs at a dose of 0.3 mg/kg through intravenous route and time at which ventricular arrhythmias were not indicible was recorded.(Base line value-1); format: functional, Canis lupus familiaris, Cardiac ventricle; how it was run: as §1
[21] = tested on: Canis familiaris; assay: Compound was tested in vivo in dogs at a dose of 0.3 mg/kg through intravenous route and time at which ventricular fibrillation was induced was recorded.(Base line value-6); format: functional, Canis lupus familiaris, Cardiac ventricle; how it was run: as §1
[22] = tested on: Canis familiaris; assay: Compound was tested in vivo in dogs at a dose of 1.0 mg/kg through intravenous route and time at which nonsustained ventricular arrhythmias were induced was recorded.(Base line value-1); format: functional, Canis lupus familiaris, Cardiac ventricle; how it was run: as §1
[23] = tested on: Canis familiaris; assay: Conduction time for ventricular refractory period of the second premature stimulus was tested in dogs at a dose of 0.1 mg/kg through intravenous administration. (baseline value- 123+/-4); format: functional, Canis lupus familiaris, Cardiac ventricle
[24] = tested on: Canis familiaris; assay: Conduction time for ventricular refractory period of the second premature stimulus was tested in dogs at a dose of 0.3 mg/kg through intravenous administration. (baseline value- 123+/-4); format: functional, Canis lupus familiaris, Cardiac ventricle
[25] = tested on: Canis familiaris; assay: Conduction time for ventricular refractory period of the second premature stimulus was tested in dogs at a dose of 1.0 mg/kg through intravenous administration. (baseline value- 123+/-4); format: functional, Canis lupus familiaris, Cardiac ventricle
[26] = tested on: Canis familiaris; assay: Conduction time from Q wave to T wave of lead II electrocardiogram corrected for heart rate was tested in dogs at a dose of 0.1 mg/kg through intravenous administration. (baseline value- 352+/-7); format: functional, Canis lupus familiaris
[27] = species: Oryctolagus cuniculus; assay: Tested for effective refractory period measured at a pacing rate of 1 Hz in vitro with rabbit heart tissue preparations.; format: functional
How it was run: (§2)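 Isolated rabbit heart tissues, all from one heart, each its own baseline; 2 h equilibration, perfusate changed every 15 min, basal stimulation 2 Hz between measurements. Exposed to 10^-7, 10^-6 and 10^-5 M drug, 15 min each; values reported at 10^-5 M as percent change from baseline. Drug solutions prepared daily in glass-distilled water. Force and rate recorded on polygraph.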

[28] = species: Oryctolagus cuniculus; assay: Tested for effective refractory period measured at a pacing rate of 3 Hz in vitro with rabbit heart tissue preparations.; format: functional; design: unit: %; how it was run: as §2
[29] = species: Oryctolagus cuniculus; assay: Tested for conduction time measured at a pacing rate of 3 Hz in vitro with rabbit heart tissue preparations.; format: functional; how it was run: as §2
[30] = species: Oryctolagus cuniculus; assay: Tested for force of contraction measured in mg at a pacing rate of 2 Hz in vitro with rabbit heart tissue preparations.; format: functional; how it was run: as §2
[31] = species: Oryctolagus cuniculus; assay: Tested for conduction time measured at a pacing rate of 1 Hz in vitro with rabbit heart tissue preparations.; format: functional; how it was run: as §2
[32] = species: Oryctolagus cuniculus; assay: Tested for rate automaticity measured in beats per minute from unpaced right atria of rabbit heart.; format: functional; how it was run: as §2
[33] = tested on: Canis familiaris; assay: Compound was tested in vivo in dogs at a dose of 0.1 mg/kg through intravenous route and number of animals in which ventricular fibrillation was induced was recorded.(Base line value-6)

Q: Which results are given for `CCCCCCCN(CC)CCCC(O)c1ccc(NS(C)(=O)=O)cc1` (stereo not drawn) [IBUTILIDE]?
A: Time [1]: 387 ms; Time [2]: 364 ms; Time [3]: 16 ms; Time [4]: 17 ms; Time [5]: 17 ms; Time [6]: 73 ms; Time [7]: 3 animals; Time [8]: 0 animals; Time [9]: 4 animals; Time [10]: 1 animals; Time [11]: 75 ms; Time [12]: 77 ms; Time [13]: 2 animals; Time [14]: 151 ms; Time [15]: 154 ms; Time [16]: 146 ms; Time [17]: 5 animals; Time [18]: 2 animals; Time [19]: 0 animals; Time [20]: 5 animals; Time [21]: 2 animals; Time [22]: 2 animals; Time [23]: 137 ms; Time [24]: 139 ms; Time [25]: 128 ms; Time [26]: 372 ms; ERP1 [27]: 18; ERP3 [28]: 15.8; CT3 [29]: 31.2; FOC [30]: 1.9; CT1 [31]: 14.6; Rate [32]: -22; number of animals [33]: 1 animals
